The target of test [1] is T1, Beta-lactamase 1 (Bacillus cereus) (UniProt P00809).
T1 sequence (whole entry): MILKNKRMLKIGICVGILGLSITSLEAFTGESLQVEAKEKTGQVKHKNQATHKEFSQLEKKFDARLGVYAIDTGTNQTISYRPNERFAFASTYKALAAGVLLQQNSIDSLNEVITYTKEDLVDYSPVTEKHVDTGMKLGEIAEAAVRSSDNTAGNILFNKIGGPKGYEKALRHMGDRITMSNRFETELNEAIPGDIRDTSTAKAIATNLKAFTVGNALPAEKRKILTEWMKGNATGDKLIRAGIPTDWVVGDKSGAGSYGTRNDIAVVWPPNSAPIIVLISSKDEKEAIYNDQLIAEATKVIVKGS
The test can be described thus: Inhibitory activity at beta-lactamase I from Bacillus cereus expressed as percent inhibition of beta-lactam hydrolysis at a concentration of 100.0 umol/L; The inhibitory activity at lower concentrations was not determined. The essentials: (§1)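 B. cereus beta-lactamase I was preincubated with inhibitor (range 1–100) for 20 min at 25 °C in microtitre plates. Chromogenic substrate nitrocefin was then added, followed by a further 60 min incubation. Hydrolysis was monitored spectrophotometrically at 490 nm, and the reduction in nitrocefin hydrolysis was expressed as % enzyme inhibition.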

Another test concerns the target Beta-lactamase class C (Enterobacter cloacae, UniProt Q59401). Description: The compound was tested for its inhibitory activity towards Class C beta-lactamase from Enterobacter cloacae 908R at 0.8 umol concentration. It counts as single protein.
The target in the next test is Beta-lactamase TEM (Escherichia coli, UniProt P62593). Description: The compound was tested for its inhibitory activity towards Class A TEM-1 beta-lactamase from Escherichia coli at 0.3 umol.
Beta-lactamase TEM, sequence (P62593 whole entry): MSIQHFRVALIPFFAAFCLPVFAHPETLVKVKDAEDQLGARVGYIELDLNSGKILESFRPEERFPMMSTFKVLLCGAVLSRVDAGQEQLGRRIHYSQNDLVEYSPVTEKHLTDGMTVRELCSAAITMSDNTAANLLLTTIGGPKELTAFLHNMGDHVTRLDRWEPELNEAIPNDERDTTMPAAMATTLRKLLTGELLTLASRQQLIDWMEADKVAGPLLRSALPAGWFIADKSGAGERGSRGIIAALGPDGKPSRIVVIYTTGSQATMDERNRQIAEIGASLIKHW
For test [2], the target named is T1, Beta-lactamase 1 (Bacillus cereus). Description: Inhibitory activity at beta-lactamase I from Bacillus cereus expressed as percent inhibition of beta-lactam hydrolysis at a concentration of 1.0 umol/L. The essentials: as §1
Test [3] shares this target. The test can be described thus: Inhibitory activity at beta-lactamase I from Bacillus cereus expressed as percent inhibition of beta-lactam hydrolysis at a concentration of 10.0 umol/L. The method in brief:
as §1

The target is the same in test [4]. The test can be described thus: Inhibitory activity at beta-lactamase I from Bacillus cereus expressed as percent inhibition of beta-lactam hydrolysis at a concentration of 100.0 umol/L. The method in brief: as §1

Beta-lactamase class C, sequence (Q59401 whole entry): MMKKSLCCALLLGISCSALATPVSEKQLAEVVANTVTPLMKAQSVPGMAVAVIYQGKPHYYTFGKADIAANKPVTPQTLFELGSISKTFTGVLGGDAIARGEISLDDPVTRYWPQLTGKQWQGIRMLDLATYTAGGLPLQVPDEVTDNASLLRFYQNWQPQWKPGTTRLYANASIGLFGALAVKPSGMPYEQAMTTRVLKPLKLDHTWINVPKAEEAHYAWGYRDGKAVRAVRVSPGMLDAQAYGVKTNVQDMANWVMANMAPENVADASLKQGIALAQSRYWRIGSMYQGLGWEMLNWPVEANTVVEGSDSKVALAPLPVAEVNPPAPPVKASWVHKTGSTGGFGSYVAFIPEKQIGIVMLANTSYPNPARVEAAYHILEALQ

Regarding `C/C=C1/C(=O)N2C(C(=O)[O-])=C3CCCCC3[C@H]12.[Na+]` (some centres undefined), the inhibition in test [1] is 23%. The results for the IC50 against Beta-lactamase class C and on Beta-lactamase TEM were 1.8 µM and 120 uM l-1, respectively.

As for `O=C(O)[C@H]1/C(=C/CO)O[C@@H]2CC(=O)N21`, the values for the inhibition in test [2], in test [3] and in test [4] were 9%, 33% and 78%, respectively.

For the compound `C/C=C1/C(=O)N2C(C(=O)O)=C3CCSCC3[C@@H]12` (some centres undefined), the inhibition in test [2] was found to be 6%; in test [3], 19%; in test [4], 60%. Also, the IC50 was found to be 5 µM against Beta-lactamase class C and 32 µM at Beta-lactamase TEM (read-out: IC50).

Regarding `CC1(C)[C@H](C(=O)O)N2C(=O)C[C@H]2S1(=O)=O`, the inhibition in test [2] worked out at 2%; in test [3], 40%; in test [4] it was 77%.

As for `C/C=C1/C(=O)N2C(C(=O)O)=C3CCCCC3[C@@H]12` (some centres undefined), the inhibition in test [2] is -1%; in test [3], 14%; in test [4] it was 61%. For the same compound, the IC50 against Beta-lactamase class C is 3 µM; on Beta-lactamase TEM (read-out: IC50), 39 µM.

For `C/C=C1/C(=O)N2C(C(=O)O)=C3CCSCC3[C@H]12` (some centres undefined), the inhibition in test [1] stood at 38%. Moreover, the IC50 on Beta-lactamase class C came out at 4.2 µM; at Beta-lactamase TEM (read-out: IC50), 100 µM.

As for `C[C@@H](O)[C@H]1C(=O)N2C(C(=O)O)=C3CCCCC3[C@@H]12` (some centres undefined), the inhibition in test [1] amounted to 3%.

As for `C[C@@H](O)[C@H]1C(=O)N2C(C(=O)O)=C3CCCCC3[C@H]12` (some centres undefined), the inhibition in test [1] was 5%.

For orientation: inhibition means the drop in the measured response relative to a control, in per cent.

Values taken from ChEMBL document CHEMBL1135255, “Design, synthesis and bioactivity evaluation of tribactam beta lactamase inhibitors” (Bioorg Med Chem Lett, 2002).
